Data as given in the EternaBench riboswitch data.

Test system: MS2 coat protein
Test: apparent Kd, MS2 coat protein; higher = weaker binding; RNA-MaP array; FMN 200 µM where present
How it was run: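 Designs on Illumina sequencing-chip clusters, transcribed by stalled E. coli RNA polymerase, were exposed to SNAP-549-labelled MS2 coat protein in doubling steps from 0.7 or 1.5 nM up to 3 µM, without and then with constant ligand. The buffer held 100 mM Tris-HCl pH 7.5, 80 mM KCl, 4 mM MgCl2, BSA, DTT, yeast tRNA and Tween-20. Apparent Kd values are medians of filtered per-cluster binding-curve fits to green signal normalised to red-channel RNA signal and control-cluster median Fmax.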

[1] = designed as: OFF switch for flavin mononucleotide, no ligand
[2] = ligand present: flavin mononucleotide, designed as: OFF switch for flavin mononucleotide
[3] = designed as: ON switch for flavin mononucleotide, no ligand
[4] = ligand present: flavin mononucleotide, designed as: ON switch for flavin mononucleotide

| Sequence | apparent Kd [1] | apparent Kd [2] | apparent Kd [3] | apparent Kd [4] |
| --- | --- | --- | --- | --- |
| AAGAAACAUGAGGAUCACCCAUGUGAGGAUAUGAAAAAGAAAAGAAAAGAAAGAAGGUUCAGAAGGCACAAAGG | 32.8 nM | 64.8 nM | – | – |
| AAGAAACAUGAGGAUCACCCAUGUGAGGAUAUGCAAGAAAGAAAGAAAGAAAGAAGAAGCAGAAGGCACAAAGG | 25.8 nM | 49.7 nM | – | – |
| AAGAAACAUGAGGAUCACCCAUGUGAUAAUAUGGGAGGAUAUACAAAGACGAAAGUCGAAGUAGAAGGCCUAUGAA | – | – | 52.3 nM | 43.2 nM |
| AAGAAAGAAACGUAGGAUAUCAAGAAUAUAACAUGAGGAUCACCCAUGUAAAUACGAAAGUAUAAUGAGAAGGAUGGAUGAUCUUC | – | – | 102 nM | 83.4 nM |
| AAGAAAGUAUUGCGAGGGUAGGAGCAGGAUAUCCCAUUGGCCCUCACAUGAGGAUCACCCAUGUGGGAGAAGGGCUAUUACGUU | 6.51 nM | 13.2 nM | – | – |
| AAGAACAUUGACAUGAGGAUCACCCAUGUUGCAGCUAGCUACAGAAGGCACGCGGUACCAAAGGGUGAGGAUAUGUAGGGCCAU | – | – | 93.4 nM | 17.2 nM |
| AAGAAGCUCACAGGAUAUCAGUAUAUGCGAUCACACGUAUUAAUGAACUGCUGAGAAGGGUGAGACAUGAGGAUCACCCAUGUA | – | – | 446 nM | 238 nM |
| AAGAAGGACGCAGGAUAUCCAGGACCUCCCGCAGGAGAAGGGCGAGACACGUGGAUCACCCAGACAUGAGGAUCACCCAUGUAG | 15.6 nM | 14.2 nM | – | – |
| AAGAAGGACGCAGGAUAUCCAGGACCUCCCGCAGGAGAAGGGCGAGACAUGAGGAUCACCCAGACAUGAGGAUCACCCAUGUAG | 37.4 nM | 37.1 nM | – | – |
| AAGAAGGACGCAGGAUAUCCAGGACCUCCCGCAGGAGAAGGGCGAGACAUGAGGAUCACCCAUACAUGAGGAUCACCCAUGUAA | 20.4 nM | 22.3 nM | – | – |
| AAGAAGGCAGGAUAUACAAAAUAAAAGAAAAGAAAGAAAGAACAUGAGGAUCACCCAUGUAGAAGGGUCAAGAA | 59.3 nM | 66.1 nM | – | – |
| AAGAAGUGAGGAUAUGCUGCUCGUCACUUGCGUGAUGAGUAGCAGAAGGCACAUGAGGAUCACCCAUGUGGAAA | 31.3 nM | 43.1 nM | – | – |
| AAGACUAGAGGAUAUACAUGAGGAUCACCCAUGUAACUGUCAGGAGACUGACGGAGAUGUAGAAGGCUAGUCAA | 17 nM | 34.1 nM | – | – |
| AAGAUCGGAGGAUAUGAAAGGCGUUACAUGAGGAUCACCCAUGUCGGUUUCAUGUUCGUCUCAGAAGGCCGACUCC | 84.7 nM | 311 nM | – | – |
| AAGAUGUGAGGAUAUCACGAGAGCGUCAAACGGACACUCUCUGAGAAGGCACAUGAGGAUCACCCAUGUCCAAA | 57.2 nM | 295 nM | – | – |
| AAGCACAGAGGAUAUACAUGGGUGAUAAAAAAAAUGUAAAAACAUGAGGAUCACCCAUGUAGAAGGCUGUGCAA | 22.6 nM | 16.5 nM | – | – |
| AAGCUCGUGUGAGGAUAUGCCGCCGUUUCGGCUGCAGAAGGUGCUACGUUACAUGAGGAUCACCCAUGUCUCUGUUGUUUCGUG | – | – | 23 nM | 22.3 nM |
| AAGGAACGAGGAUAUGCAGGUUGAGCUCGAGUUCGACCGGAACAUGAGGAUCACCCAUGUAGAAGGUGUAUCCC | 24.1 nM | 24.4 nM | – | – |
| AAGGAGUAAGGAUAUGCUGCUCGUCACUUGCGUGAUGAGUAGCAGAAGGUACAUGAGGAUCACCCAUGUAAAAA | 24.5 nM | 18.3 nM | – | – |

| Sequence | apparent Kd [1] | apparent Kd [2] | apparent Kd [3] | apparent Kd [4] |
| --- | --- | --- | --- | --- |
| AAGGAGUGAGGAUAUACAUGAGGAUCACCCAUGUUGAUGGAAACGUCAGAGAAAGAAGGUAGAAGGCACAAGAA | 56.7 nM | 58.5 nM | – | – |
| AAGGAUCGAGGAUAUACAUAGAUACAGAUACAUGUAUACGUACAUGAGGAUCACCCAUGUAGAAGGCGAUCAUA | 37.1 nM | 214 nM | – | – |
| AAGGCAAUGUCAUGCCCACCGGACAGAAGGCAAUGUGGGCAGCCCGACAUGAGGAUCACCCAUGUUGAGGAUAUGUCCCGUCCU | 2.72 nM | 2.85 nM | – | – |
| AAGGUGUAAGGAUAUGCUGCUCGUCACUUGCGUGAUGAGUAGCAGAAGGUACAUGAGGAUCACCCAUGUAAAGA | 32.5 nM | 38.2 nM | – | – |
| AAGUAGGUAGGAUAUGCAUAGAUAUACAUUCAUGUGGAUUUACAUGAGGAUCACCCAUGUAGAAGGACCUAAUA | 37.5 nM | 136 nM | – | – |
| AAGUAUAGAGGAUAUAGUAAGUACUACAUGAGGAUCACCCAUGUUCUUCAUUACGUAUUUCUAGAAGGCUGAUAAA | 376 nM | 581 nM | – | – |
| AAGUCAGCAGGAUAUGCGAUGUUGUGCUAGAUAGCGUGACCACAUGAGGAUCACCCAUGUAGAAGGGCUGGCUA | 30.9 nM | 20.2 nM | – | – |
| AAGUCCAGAGGAUAUCAGACGCGGCACAUGAGGAUCACCCAUGUAUUCCCGUCUGCCGACUGAGAAGGUUGGAAAG | 12 nM | 17.8 nM | – | – |
| AAGUGCUAAGGAUAUAUAUGGAUAUACAUUUAUGUAGAACUACAUGAGGAUCACCCAUGUAGAAGGUAGCAAUA | 25.3 nM | 42.3 nM | – | – |
| AAGUGGUUUAUAUAUUUAGAUAUCAGAAGGCGUGACAUGAGGAUCACCCAUGUGGACUAACAUGACGAGGAUAUGACUAAUUGU | 30.4 nM | 39.8 nM | – | – |
| AAGUGUAUAGGAUAUGCGUGGAAAAGGUGUAUUCACUAGCGACAUGAGGAUCACCCAUGUAGAAGGGUAUGUAA | 124 nM | 64 nM | – | – |
| AAGUUGUCAGGAUAUCGUUAAUUUAGUUGUUUGUAUUAGUUCGAGAAGGGACAUGAGGAUCACCCAUGUUUGAA | 32.5 nM | 40.5 nM | – | – |
| AAGUUUGUACAAGGAUAUCAAUUGUUUCUAAAUUCAACAUGAGGAUCACCCAUGUAACAAUGGAGUGAGAAGGUGUGUGGGCAA | – | – | 419 nM | 423 nM |
| AAGUUUUUACAAGGAUAUCAAUUUUUUCUAAAUUCAACAUGAGGAUCACCCAUGUAACAAUGGAGUGAGAAGGUGUUUUGGCAA | – | – | 176 nM | 205 nM |
| AAUAAACUAGGAUAUACAUGAGGAUCACCCAUGUGUCGCCACGUGCUUGCUCACUCGUGUAGAAGGAGUACGGA | 38.5 nM | 73.1 nM | – | – |
| AAUAAACUCACAGGAUAUAGCAGAGGUCGCGUGAACUUACAGACGACGAUGCUAGAAGGGUGACCACAUGAGGAUCACCCAUGU | – | – | 591 nM | 151 nM |
| AAUAAACUCACAGGAUAUAGCAGAGGUCGCGUGAACUUACAGGCAACGAUGCUAGAAGGGUGACCACAUGAGGAUCACCCAUGU | – | – | 520 nM | 145 nM |
| AAUAAACUCACAGGAUAUAGCAGAUGUCGCGUGAACUUACAGGCGACGAGGCUAGAAGGGUGACCACAUGAGGAUCACCCAUGU | – | – | 738 nM | 103 nM |
| AAUAAACUCACAGGAUAUAGCAGAUGUCGCGUGAACUUACAGGCGACGAUGCUAGAAGGGUGACCACAUGAGGAUCACCCAUGU | – | – | 1200 nM | 142 nM |

| Sequence | apparent Kd [1] | apparent Kd [2] | apparent Kd [3] | apparent Kd [4] |
| --- | --- | --- | --- | --- |
| AAUAAACUCACAGGAUAUAGCAUAGGCCGCGUGAACUUACAGGCGACUAUGCUAGAAGGGUGACCACAUGAGGAUCACCCAUGU | – | – | 851 nM | 141 nM |
| AAUAACAGAGGAUAUACUAUUUUAUGUAUUUAUUAUUUUGAACAUGAGGAUCACCCAUGUAGAAGGCUGAAUAA | 22.7 nM | 21.7 nM | – | – |
| AAUAACAGAGGAUAUACUAUUUUAUGUGUUUAUUGUUUUAAACAUGAGGAUCACCCAUGUAGAAGGCUGAUUGA | 77.3 nM | 114 nM | – | – |
| AAUAACAGAGGAUAUACUAUUUUAUGUGUUUGUUAUUUUAAACAUGAGGAUCACCCAUGUAGAAGGCUGAUUGA | 46.7 nM | 46.6 nM | – | – |
| AAUAAGCUAGGAUAUACAUGAGGAUCACCCAUGUGAGGGCACGGCCGGCGCGGGCCCGGUAGAAGGAGUCAUAA | 28.6 nM | 23.6 nM | – | – |
| AAUAAGUGAGGAUAUGCGUCUGGUCCCGGGAGGGCUAUAUAACAUGAGGAUCACCCAUGUAGAAGGCACAAUAA | 16.8 nM | 13.9 nM | – | – |
| AAUAAUUAGUGAGGAUAUACAUAAUUUAUUACUGUAGAAGGCACAAACCUCAAGACAUGAGGAUCACCCAUGUGGUAUUUAAAU | 213 nM | 390 nM | – | – |
| AAUACAUGAGGAUCACCCAUGUUAUGAUCAAACAAUAUGAGUGAGGAUAUACUGAGUUAGUUAUGGUAGAAGGCACUGGGUUCA | – | – | 79.9 nM | 45.3 nM |
| AAUAGUGGCGUAGGAUAUCUGCGUACAUGAGGAUCACCCAUGUCUCCCAGCCGCUGAGCUGGGACAGAGAAGGGCGACCGCAUA | – | – | 229 nM | 88.9 nM |
| AAUAUAGAGCUGGAAUAAAACCUCACAUGAGGAUCACCCAUGUAGGAUAUCAGCACGAUAAGUGCUGAGAAGGACAUCCAGCUC | 15.6 nM | 17.9 nM | – | – |
| AAUAUAGAGCUGGUCUCAUAAUAAACAUGAGGAUCACCCAUGUAGGAUAUCAGCACGAUAAGUGCUGAGAAGGACAUCCAGCUC | 21.4 nM | 47 nM | – | – |
| AAUAUGUUAGGAUAUGCUGCUCGUCACAAAAGUGAUGAGUAGCAGAAGGGACAUGAGGAUCACCCAUGUAAAGA | 36.6 nM | 29.6 nM | – | – |
| AAUAUGUUGCAGAAGGCCAUGUUGUGGUAGUACCUCAUGACAUGAGGAUCACCCAUGUCUGUGUUGGAGGAUAUGCAAUAUAUU | 7.24 nM | 12.3 nM | – | – |
| AAUCAGCGAGGAUAUACAGAUUCUGGGUGCGGCUCGGCGAGACAUGAGGAUCACCCAUGUAGAAGGUGCUAGCC | 37.9 nM | 43.8 nM | – | – |
| AAUCAGUCAGGAUAUCGUUAAUUUAAUUGUUUGUUUUAGUUCGAGAAGGGACAUGAGGAUCACCCAUGUACUCA | 23.1 nM | 28.8 nM | – | – |
| AAUCCACAUGAGGAUCACCCAUGUCAGGAUAUACGCAUCGGACCGAUCGGCUGUUUGGGUAGAAGGGACGUGCA | 16 nM | 16.1 nM | – | – |
| AAUCGAUCAACAGGAUAUGCGCAAUGAUCUGAACAUGAGGAUCACCCAUGUGCAGAAGGGUUGGUCAUCUUUUGGGACGAGACA | 101 nM | 311 nM | – | – |
| AAUGCCAACGAAGGAUAUACAAACAUGAGGAUCACCCAUGUGUCUUUCGUGUAACUGGAAUUCGGGUAGAAGGUCGUUGACAUA | 24.2 nM | 23.2 nM | – | – |
